# Compound activity deposited in PubChem BioAssay by several laboratories.
# HNF4A DNA FP = change in binding of human HNF4 alpha to DNA; HNF4a-FITC DNA binding, fluorescence polarization, 1 h; activity change, % at 10 µM; actives 0.3% (n = 360,000); AID 1224865; in the data active means activity change above about 30%, passing the limit was not always enough
# Pemphigus Ab inh = blocks pemphigus antibody binding to human desmoglein-3; P32926; DSG3-coupled beads, scFv-anti-DSG3-GFP binding, flow cytometry; hits give low values; binding (percent of control), % at 10 µM; actives 0.48% (n = 310,000); AID 588358;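 active means binding more than 3 SD below its plate's average and above zero; inconclusive means below that plate limit but binding exactly zero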;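 further: hits lower antibody fragment binding to DSG3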
# Target sequence (P32926 whole entry, looked up, the tested form may be a part): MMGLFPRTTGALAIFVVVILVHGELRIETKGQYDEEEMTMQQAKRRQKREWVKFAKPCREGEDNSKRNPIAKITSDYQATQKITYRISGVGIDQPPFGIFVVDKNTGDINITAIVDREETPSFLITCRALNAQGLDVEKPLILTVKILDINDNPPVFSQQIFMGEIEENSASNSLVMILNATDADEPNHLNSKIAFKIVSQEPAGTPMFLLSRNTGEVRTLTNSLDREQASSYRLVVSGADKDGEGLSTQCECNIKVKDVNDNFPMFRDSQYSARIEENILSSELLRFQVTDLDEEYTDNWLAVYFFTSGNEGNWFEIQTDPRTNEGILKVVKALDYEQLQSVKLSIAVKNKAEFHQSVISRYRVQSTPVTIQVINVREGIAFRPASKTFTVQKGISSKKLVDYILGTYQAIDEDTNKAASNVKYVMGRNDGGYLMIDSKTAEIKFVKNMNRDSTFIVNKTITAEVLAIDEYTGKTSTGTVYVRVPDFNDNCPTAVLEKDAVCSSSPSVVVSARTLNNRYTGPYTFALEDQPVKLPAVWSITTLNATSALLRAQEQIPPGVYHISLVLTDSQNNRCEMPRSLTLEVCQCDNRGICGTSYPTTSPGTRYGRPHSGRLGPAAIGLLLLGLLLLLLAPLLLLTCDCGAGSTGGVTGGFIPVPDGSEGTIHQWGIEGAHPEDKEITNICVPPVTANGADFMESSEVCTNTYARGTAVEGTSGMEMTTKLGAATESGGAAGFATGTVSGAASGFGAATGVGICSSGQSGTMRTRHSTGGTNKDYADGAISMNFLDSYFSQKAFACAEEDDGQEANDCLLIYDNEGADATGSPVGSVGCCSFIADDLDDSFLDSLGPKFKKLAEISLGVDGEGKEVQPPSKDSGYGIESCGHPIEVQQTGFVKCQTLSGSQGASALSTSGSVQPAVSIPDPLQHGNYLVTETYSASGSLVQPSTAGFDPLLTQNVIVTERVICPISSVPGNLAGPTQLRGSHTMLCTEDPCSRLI
# Myeloid diff MLP = promotes myeloid progenitor differentiation; ER-HoxA9 myeloid progenitors, lysozyme-GFP differentiation, flow cytometry; calls only at 10 µM; actives 1% (n = 360,000);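 active means normalized GFP-positive differentiation at or above the plate's own cutoff, the solvent-only control mean plus 3 SD; inconclusive means no clear call, values can overlap the other calls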;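 further: cells exposed to compound for four days before flow analysis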
# Exocytosis inh = blocks lytic granule exocytosis. inhibition, % at 10 µM. TALL-104 LAMP-1 surface exposure, flow cytometry; cells stimulated with thapsigargin and PMA. actives 0.66% (n = 360,000);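 active means inhibition above about 55%, limit read from the data; inconclusive means no clear call, values can overlap the other calls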
# SENP1 FRET inh = blocks the human SENP1 SUMO protease catalytic domain; recombinant SENP1 catalytic domain, CyPet-SUMO1-YPet FRET cleavage; actives 0.21% (n = 360,000); inhibition, % at 10 µM; Q9P0U3; AID 624204;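 active means inhibition at least 30% at 10 µM, raw YFP signal under a set limit, fluorescence ratio 0.5 to 1.5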;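 further: 0% = enzyme with DMSO and 100% = no enzyme wells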
#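 Controls: no-enzyme wells low, DMSO-plus-enzyme wells high control. Test system: human recombinant His6-tagged SENP1 catalytic domain enzyme. Reagent: SFCypet-SUMO1-SFYpet FRET protein substrate, 25 nM final. Doses: one dose per compound, 10 µM, 0.5% DMSO. Detection: FRET, CFP and YFP emission. Timing: 50 min reaction at room temperature.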
# Cardio protect = protects H9c2 cardiomyocytes from peroxide injury; actives 0.63% (n = 360,000); AID 588492; H2O2 injury protection, ATPLite, 2 h; protection from H2O2 cell death, % at 20 µM;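 active means compounds giving at least 50% protection of heart cells from peroxide-induced death in the single-dose screen, raw or plate-pattern-corrected value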;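 further: 0% = DMSO wells with peroxide and 100% = DMSO wells without peroxide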
# Exocytosis CP01 = lytic granule exocytosis inhibition. shares compounds with Exocytosis inh. inhibition, % at 10 µM. actives 11% (n = 1,500). TALL-104 cells, LAMP-1 externalization, flow cytometry; stimulated with PMA plus thapsigargin. AID 651954; in the data active means inhibition above about 60%;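 further: 0% = stimulated vehicle wells and 100% = unstimulated wells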
# Active calls of the source: *; i = inactive; ? = inconclusive; . = no result given. Sampled rows, rich in hits. Any-hit rate of the full collection: about 3%.
SMILES,HNF4A DNA FP,Pemphigus Ab inh,Myeloid diff MLP,Exocytosis inh,SENP1 FRET inh,Cardio protect,Exocytosis CP01
CC(C)Nc1ccc(Nc2ccnc3cc4ccccc4cc23)cc1,2.3,139.1,.,78.9*,-25.6,-28.3,31.8
CC(C)Oc1ccc(C(=O)CCN2CCCCC2)cc1,-2.9,100.7,i,95.0*,2.8,-3.0,5.1
COc1cc(NC(=O)c2cccc3c2C(=O)N(C2CCCCC2)C3)cc(OC)c1OC,-3.8,101.7,?,93.5*,3.9,34.8,12.1
CN(C)CCCNC(=S)NCC(c1ccc(Cl)cc1Cl)c1c[nH]c2ccccc12 (centres undefined),-1.1,104.5,i,92.3*,-0.9,-1.5,77.2*
Cc1cccc(CCN(CC(=O)NCc2ccc(F)cc2)C(=O)c2csnn2)c1,-2.0,102.6,i,68.1*,6.5,2.7,-4.3
Cc1cccc(NC(=O)CN2C(=O)N/C(=C/c3ccc(C)o3)C2=O)c1,9.6,96.2,i,84.8*,-1.1,-5.3,-12.4
CC(=O)c1cccc(NC(=O)CSc2ccc(-c3ccccn3)nn2)c1,0.3,100.6,i,-9.1,-0.4,35.9,.
N=c1n(CC(=O)c2ccc(Br)s2)c2ccccc2n1Cc1ccccc1,2.9,104.5,i,76.9*,-159.0,-13.5,45.4
Cc1[nH]c2ccccc2c1/C=C/c1nc2ccccc2c(=O)[nH]1,5.9,89.8,i,57.9*,-34.0,-4.5,36.4
COc1ccc(C(CCNCc2ccc(OC(C)C)cc2)C(C)C)cc1 (centres undefined),1.2,102.2,i,78.4*,2.5,-16.3,7.0
Cc1ccc2c(CN(C)Cc3ccc(Cl)cc3)cc(=O)oc2c1,0.4,.,i,30.3,-1.0,-2.7,.
CCOC(=O)c1nnc(-c2ccccc2)nc1Sc1ccccc1Cl,0.3,105.2,i,101.5*,1.9,-20.2,75.6*
Cc1ccc2c(CN(C)Cc3ccc(Cl)cc3Cl)cc(=O)oc2c1,2.8,121.4,i,66.6*,-2.7,-8.3,-9.4
O=C(COC(=O)/C=C/c1cccc(Cl)c1)NC1CC1,2.0,100.2,i,-2.1,2.4,-4.7,.
Cc1ccc2oc(=O)n(CCOc3ccccc3C)c2c1,-0.3,101.8,i,64.5*,3.2,-1.6,-12.7
CCOc1ccc(C(=O)CCN2CCCCC2)cc1,2.2,106.1,i,93.0*,0.9,7.9,-11.3
CCOc1ccccc1N(C(=O)c1snc(C(N)=O)c1N)C(CC)C(=O)NC1CCCC1 (centres undefined),3.6,97.1,i,60.2*,-8.9,4.9,-5.1
CCOC(=O)c1ccc(NC(=O)c2ccc(C)c(S(=O)(=O)N3CCOCC3)c2)cc1,-5.7,85.8,i,76.4*,5.5,-2.6,74.1*
O=C(Nc1ccccc1N1CCCCC1)c1cccc(OC(F)F)c1,-1.5,100.7,i,99.2*,-0.4,-4.4,-13.6
CCOc1ccccc1N(C(=O)c1snc(C(N)=O)c1N)C(C(=O)NC1CCCC1)c1ccco1 (centres undefined),-1.0,96.8,i,-3.6,-20.4,0.1,.
CCOC(=O)C1CCN(C(=S)Nc2cccc(C)c2C)CC1,0.3,104.1,i,9.8,3.1,4.0,.
CCOC(=O)C(C(=O)OCC)C(C(=O)OCC)N1CCOCC1 (centres undefined),2.7,113.7,?,87.5*,3.7,-36.6,13.9
Cc1ccc(-c2nnc(CSc3nnc(COc4ccccc4)n3-c3ccc(C)cc3)o2)cc1,0.8,106.2,i,76.0*,0.9,-8.1,-1.7
CCOC(=O)c1nnc(-c2ccc(C)cc2)nc1Sc1cccc(Cl)c1,0.7,102.8,i,2.0,1.6,-11.1,.
O=[N+]([O-])c1ccc2nc(CCCc3nc4ccc([N+](=O)[O-])cc4[nH]3)[nH]c2c1,0.0,98.0,i,1.7,3.1,5.6,.
O=C(NCc1ccccn1)C1Nc2ccc(C(F)(F)F)cc2C2C=CCC12 (centres undefined),-3.3,106.3,i,64.1*,-7.7,-4.3,-14.6
